Measured values reported in publication PMC3204214 (Proteins, 2011).
Entries after “also recorded” stand apart in the source; their conditions may differ.

What was measured:
[1] = FT-IR / 2D IR correlation spectroscopy, thermal dependence; type: physicochemical; details: ^13C-Crcen-MLT complex
human centrin 3 = details: compared to Hscen2-MLT (Kd 62.5 nM); ref [16],[25]; cited from earlier work
CaM (calmodulin) = details: cited from earlier work
[2] = biological target: T1, Crcen (Chlamydomonas reinhardtii centrin) (Chlamydomonas reinhardtii, UniProt P05434); experiment: X-ray crystal structure of Crcen-MLT complex; type: binding; details: PDB 3QRX, 2.30 Å, 4 Ca^2+ ions, Crcen-MLT 1:1.5 molar ratio
T1 sequence (P05434 2-169): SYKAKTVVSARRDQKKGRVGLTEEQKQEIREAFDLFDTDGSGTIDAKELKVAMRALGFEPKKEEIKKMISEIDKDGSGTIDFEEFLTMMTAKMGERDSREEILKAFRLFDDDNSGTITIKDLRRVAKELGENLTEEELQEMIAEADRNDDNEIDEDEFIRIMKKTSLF

human centrin 2 (Hscen2) = details: 30 °C, pH 6.5; compared to Crcen-MLT and CaM-MLT; ref [16]; cited from earlier work
[3] = biological target: T1, Crcen (Chlamydomonas reinhardtii centrin); experiment: Isothermal titration calorimetry of Crcen-MLT interaction; type: binding; details: ITC, pH 7.4, 25 °C
In short: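 Unlabeled recombinant centrin was expressed in E. coli, purified, and quantified by ε280 = 1,490 M⁻¹ cm⁻¹. The acetylated, amidated test peptide was dialysed against 0.1 N HCl to remove TFA, then against buffer. 120 μM peptide was injected sequentially into 10 μM centrin in 50 mM Hepes, 150 mM NaCl, 4 mM CaCl₂, 4 mM MgCl₂, pH 7.4, 25 °C. Data were fitted to a one-site binding model.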

calmodulin (CaM) = details: literature statement; cited from earlier work
tumor = details: ref [23],[24]; cited from earlier work
[4] = biological target: Chlamydomonas reinhardtii centrin (Chlamydomonas reinhardtii) (UniProt P05434); experiment: ITC
Chlamydomonas reinhardtii centrin (Chlamydomonas reinhardtii), sequence (P05434 whole entry): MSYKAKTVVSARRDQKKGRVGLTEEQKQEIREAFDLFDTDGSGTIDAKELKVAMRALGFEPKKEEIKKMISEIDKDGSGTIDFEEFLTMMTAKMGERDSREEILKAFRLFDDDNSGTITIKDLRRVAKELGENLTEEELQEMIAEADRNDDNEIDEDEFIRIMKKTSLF

[5] = biological target: melittin (Apis mellifera) (UniProt P01501); details: cited from earlier work
melittin (Apis mellifera), sequence (P01501 44-70): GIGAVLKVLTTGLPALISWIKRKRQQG

[6] = ref [12]; cited from earlier work
[7] = holo-Crcen; ref [11]; cited from earlier work

Melittin (Ac-…-NH2) (peptide), sequence (P01501 44-69): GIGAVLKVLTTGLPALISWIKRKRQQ
human centrin 2, sequence (P41208 2-172): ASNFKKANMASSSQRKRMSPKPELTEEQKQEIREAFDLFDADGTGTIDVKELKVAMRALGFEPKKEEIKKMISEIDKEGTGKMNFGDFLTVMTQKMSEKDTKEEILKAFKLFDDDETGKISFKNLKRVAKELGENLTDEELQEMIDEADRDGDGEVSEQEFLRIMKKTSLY

## CC[C@H](C)[C@H](NC(=O)CNC(C)=O)C(=O)NCC(=O)N[C@@H](C)C(=O)N[C@H](C(=O)N[C@@H](CC(C)C)C(=O)N[C@@H](CCCCN)C(=O)N[C@H](C(=O)N[C@@H](CC(C)C)C(=O)N[C@H](C(=O)N[C@H](C(=O)NCC(=O)N[C@@H](CC(C)C)C(=O)N1CCC[C@H]1C(=O)N[C@@H](C)C(=O)N[C@@H](CC(C)C)C(=O)N[C@H](C(=O)N[C@@H](CO)C(=O)N[C@@H](Cc1c[nH]c2ccccc12)C(=O)N[C@H](C(=O)N[C@@H](CCCCN)C(=O)N[C@@H](CCCNC(=N)N)C(=O)N[C@@H](CCCCN)C(=O)N[C@@H](CCCNC(=N)N)C(=O)N[C@@H](CCC(N)=O)C(=O)N[C@@H](CCC(N)=O)C(N)=O)[C@@H](C)CC)[C@@H](C)CC)[C@@H](C)O)[C@@H](C)O)C(C)C)C(C)C [MLT]
[1]
  conformational change of MLT in the complex: increased helicity
Human centrin 3
  affinity, human centrin 3-MLT, fold higher than Hscen2-MLT: 2–3 fold
CaM (calmodulin); BtCaM, 25 °C, pH 7.0, ref [14]
  thermodynamic driving force of complex formation, CaM: driven by entropy
CaM (calmodulin); holo-CaM-MLT, 1:1 molar ratio, ref [14],[15],[17]
  dissociation constant (Kd), holo-CaM: low nanomolar range
CaM (calmodulin); read-out: Kd, apo-CaM, ref [17],[18]
  Kd: ~10 µM
[2]
  binding site in crystal structure: interacts with the C-terminal domain of Crcen; also recorded: limits its interaction to the C-terminal domain of centrin
Human centrin 2 (Hscen2)
  enthalpy change, Hscen2-MLT: much more favorable for binding
[3]
  thermodynamic driving force of complex formation: driven by entropy; also recorded: driven entropically
  ΔG: -11.1 kcal/mol
  ΔS: 28.0 cal/mol∙K
[3]; one-site binding model
  n (binding stoichiometry): 1.38 ± 0.01
[3]; exothermic
  ΔHb: -2.73 ± 0.07 kcal/mol
Calmodulin (CaM)
  inhibition of calmodulin (CaM) activity: potent inhibitor
tumor
  cytotoxicity: cytotoxicity
  effect on tumor growth: inhibitory effect on tumor growth

## Melittin (Ac-…-NH2) (peptide)
[4]
  Kd: 7.41 nM
  dH: -2.73 kcal/mol
  stoichiometry N: 1.38

## human centrin 2 (from UniProt P41208)
[5]
  Kd: 62.5 nM

## Crcen: Chlamydomonas reinhardtii centrin (Swiss Protein Database accession number P05434), EF-hand calcium binding protein
[6]
  shift of amide I’ peak maximum with temperature, unlabeled Crcen: 2.5 cm⁻¹
[7]
  Tm (transition temperature): 112.1 °C
